Measurements from the RNAGym collection of RNA variant scans (doi:10.1126/science.aae0568).
This sample holds only a part of the variants without activity.

B1: tRNA (parent)
chain: GUUCCGUUGGCGUAAUGGUAACGCGUCUCCCUCCUAAGGAGAAGACUGCGGGUUCGAGUCCCGUACGGAACG

Variants of: B1
Assay: yeast fitness relative to wild type (ratio to wild type); higher = fitter; tRNA-Arg(CCU), competitive growth, 37 C, YPD
Summary of the method: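 The tRNA-Arg(CCU) gene variants were made by chemical synthesis with a 3% per-site mutation rate at 69 sites and inserted at the native genomic locus of Saccharomyces cerevisiae. After pooling, the strains were competed in YPD at 37°C for 24 hours in six parallel replicates. Gene amplicons from the start population and each end population were read by 100-nucleotide paired-end sequencing, and Darwinian fitness relative to wild type was taken from genotype frequency changes. Genotypes needed ≥ 100 starting reads, and estimates < 0.5 were set to 0.5.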

Variant | yeast fitness
A37G C60U A70U | ≤ 0.5
A37C A45U | 0.695
A36G G38C G58C | 0.687
A36U G56C A65C | ≤ 0.5
A36G C55A | 0.729
A36C A42U | 0.639
A37C G67U | 0.828
A36C A40G C46U | 0.569
A37C A45U G67C G68A | ≤ 0.5
A37C G56A G68U | 0.602
A36U C46A C62G | ≤ 0.5
U35G A69C | 0.592
U35C G41C A65C | ≤ 0.5
A37G A43U A65C | 0.627
A36C A57U | 0.509
A37G G44A | 0.73
A37G G44C | 0.809
A36U A65G | 0.673
A36C G58A | 0.618
A36G C49U A69C | 0.836
A37G A57G U64C | ≤ 0.5
A36G C61U A69C | 0.693
A37G A43G | 0.734
A37G G48A | 0.768

Variant | yeast fitness
A36G A37U C61G | ≤ 0.5
U35C G44A C46G G50C U53A C66A | ≤ 0.5
A37G C62A | 0.582
A36G C61U U64C C66U | ≤ 0.5
A37G C46U C62G | 0.533
A36U A42C C55G C61G | ≤ 0.5
A36C C66U | 0.575
A36U A42U C46U G56C C61G A65U G67A A70G | ≤ 0.5
U35G A43U C46G U53C A69C | ≤ 0.5
U35G U64C A65U | ≤ 0.5
A36U C49G U54C | 0.66
A37C G48C | 0.751
A37C G48A | 0.779
A36U A57C | 0.528
A36U A57G | 0.582
A36U A57U | 0.547
U35G C46U A65C G67C | ≤ 0.5
U35C G44A A57U C66G | ≤ 0.5
A37C A70C | 0.968
A37C A70U | 0.752
A37G A65U | 0.598
A37G A65G | 0.695
A36U C46U | 0.608
A36U C46A | 0.763

Variant | yeast fitness
A36U A45G | 0.606
A37G G39A C62U G63A | ≤ 0.5
A36C G38C G52A | ≤ 0.5
A36G A45C G52C A69C | 0.54
U35G G51A A65C | 0.622
A36C C46G G51A | ≤ 0.5
A37C A45U G52C | ≤ 0.5
A36C A45C C49U C55G C62A G68A | ≤ 0.5
A36U A40G U53A | 0.627
A36U G50A C61U | ≤ 0.5
A36C A37U | ≤ 0.5
A36C A37G | 0.611
A36C A37C U53G C66U A70C | 0.531
A36G A37U G56C | ≤ 0.5
A36U G48A | 0.657
A36U G39C | 0.669
A36U G39A | 0.657
A36G A45C G52C | 0.533
A36C A57U C60A | ≤ 0.5
A37C C55A C60G G63C | ≤ 0.5
A37G A40G C49U | 0.501
A37C A40C U53C | 0.526
A36C G38C A45G | 0.585
A36G A37U U64C A65G | ≤ 0.5

Variant | yeast fitness
A37C C60U A70C | 0.546
A36G A57G C61U | 0.56
A37C C49A | 0.651
A37G A42G C49A | ≤ 0.5
A37C A43C C66A | ≤ 0.5
A36G A37U C66A A69U | ≤ 0.5
A37G A57G | 0.87
A37G A57U | 0.55
A37C G51A U53C C62A | ≤ 0.5
A37C A42C A69U | 0.749
A36G U53A | 0.754
A37C G38A C66U | 0.587
A36U A37U C55U | 0.634
A36C C61U | 0.581
A37G A70U | 0.741
A37G A42U G48C C49U A65G | ≤ 0.5
A37C G44C G52C G58A | ≤ 0.5
A37C C49U C55A C60A | ≤ 0.5
A36U C61U G63A C66U | ≤ 0.5
U35C G68C | 0.644
U35C G68A | 0.67
U35C G68U | 0.657
A36U G48C C49G | ≤ 0.5
A36U G44A | 0.578

Variant | yeast fitness
A36G A40U G44A | 1.06
A36U U53G | 0.544
A36U U53A | 0.728
A36G G44A | 0.978
A36U G63A | 0.672
A36C A42U A65U | 0.647
U35G A40C | 0.682
A37C G50C | 0.551
A36C C46U | 0.577
A36C C46G | 0.543
U35G G44A | 0.509
U35C G50C | 0.703
U35C G50A | 0.927
A36C G48A | 0.594
A37C U47A G58A | ≤ 0.5
A36C C49A U54C U64C | ≤ 0.5
A36U C61U C66U | 0.582
U35G G38C G63A | ≤ 0.5
A37G C46G G56A | 0.624
U35G C62U | 0.7
U35G C62G | 0.597
A36C G48C C62U | ≤ 0.5
A37G C61U | 0.785
A37G A40G | 0.912

Variant | yeast fitness
A37G A40C | 0.685
A36C A45U U59A | ≤ 0.5
A37C C46U A65C | 0.638
A36C G41A U53C A65U | ≤ 0.5
A36U G39A A45G G63U | 0.535
A36G A40C A42G C61U | 0.566
A37G G44A A69U | 0.525
A37C C46U A65C G68A | ≤ 0.5
A36U A70U | 0.747
A37G C55U | 0.519
A36U A69U | 0.623
A37C G51A | 0.605
A37C G39A C60G C66A | ≤ 0.5
A37C U59C | 0.699
A37G C66A | 0.63
A36U A45U U53A C62A | ≤ 0.5
A37G A42C A65U A69C | ≤ 0.5
A36G A40G | 1.01
A36C U47A G56U | 0.617
A37G G39A A45C | 0.635
A36G C62U | 1.05
A36G C62A | 0.672
A36G C62G | 0.905
A37C G44C | 0.758

Variant | yeast fitness
A36G U64C C66U | 0.768
A37G A40U A65G | 0.571
A36C A45C U54A A57C | 0.538
U35C G58A C60U | ≤ 0.5
A36G G48C C60A | ≤ 0.5
A36G A45C C66U | 0.787
A36U C62U | 0.645
A36U C62A | 0.611
A37C A43U G63A | 0.666
A36G C61G A69G | 0.56
A36U A43C U53C | ≤ 0.5
A36G U64C | 0.78
A36U G56C | 0.563
A36U G56A | 0.574
A36G A42C C49A | 0.548
A36C G68A | 0.56
A37G G48C C49U C60A A65U | ≤ 0.5
A37C U47C G51A | ≤ 0.5
A37G A42C | 0.806
A37C A43C U59A A69G | ≤ 0.5
A36G A70U | 0.832
A36G A70G | 0.914
A36G A70C | 1.02
